Active and inactive are the calls of the source. The calls are words filed in the database; no cut-off is given here.
Key:
[1] = Inhibition of histidine-tagged HDAC4 wild type catalytic domain purified from Escherichia coli after 10 mins
In short: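 His-tagged HDAC4 catalytic domain (653-1084) expressed in E. coli. Trifluoroacetamide substrate then added for 1 h at 37 °C. Stopped with developer/TSA; fluorescence read at ex 360/em 460. IC50 values are means of >2 experiments.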

[2] = biological target: Histone deacetylase; assay: Inhibition of HDAC in human HCT116 cells assessed as alpha-tubulin deacetylation; format: cell-based; conditions: hct-116
In short: (§1)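 HCT116 cells treated 24 h. Alpha-tubulin acetylation measured, with the signal from 10 µM SAHA taken as 100% activation. Values are means of >2 experiments.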

[3] = Stability in human HCT116 cells by LCMS/MS in presence of 10% fetal bovine serum; format: ADME, cell-based, HCT-116
In short: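 Compounds at 1 and 5 µM incubated with HCT116 cells in medium with 10% FBS for up to 24 h. Aliquots taken over time and analysed by LCMS/MS. A cell-free medium control was run. Half-life was derived.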

[4] = Stability in human HCT116 cells S9 fraction by LCMS/MS in presence of NADPH; format: ADME, subcellular
In short: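 S9 at 1 mg/ml with 1 mM NADPH plus a regenerating system, 37 °C with low shaking. Stopped with 1N HCl, centrifuged, supernatant diluted with acetonitrile containing internal standard, analysed by LCMS/MS.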

[5] = biological target: T1, Histone deacetylase (Homo sapiens) (UniProt Q13547+O15379+Q9UBN7+Q92769+Q9UQL6+Q8WUI4+Q9BY41+Q96DB2+P56524+Q9UKV0+Q969S8); conditions: HCT-116, 50 uM
[6] = biological target: Histone deacetylase 1 (Homo sapiens, UniProt Q13547); assay: Inhibition of HDAC1 purified from HEK293 cells by Western blot; format: cell-free
[7] = biological target: Histone deacetylase 3 (Homo sapiens, UniProt O15379); assay: Inhibition of HDAC3 purified from HEK293 cells by Western blot; format: cell-free
[8] = biological target: T2, Protein deacetylase HDAC6 (Homo sapiens, UniProt Q9UBN7); assay: Inhibition of HDAC6 purified from HEK293 cells by Western blot; format: cell-free
T2 sequence (Q9UBN7 whole entry): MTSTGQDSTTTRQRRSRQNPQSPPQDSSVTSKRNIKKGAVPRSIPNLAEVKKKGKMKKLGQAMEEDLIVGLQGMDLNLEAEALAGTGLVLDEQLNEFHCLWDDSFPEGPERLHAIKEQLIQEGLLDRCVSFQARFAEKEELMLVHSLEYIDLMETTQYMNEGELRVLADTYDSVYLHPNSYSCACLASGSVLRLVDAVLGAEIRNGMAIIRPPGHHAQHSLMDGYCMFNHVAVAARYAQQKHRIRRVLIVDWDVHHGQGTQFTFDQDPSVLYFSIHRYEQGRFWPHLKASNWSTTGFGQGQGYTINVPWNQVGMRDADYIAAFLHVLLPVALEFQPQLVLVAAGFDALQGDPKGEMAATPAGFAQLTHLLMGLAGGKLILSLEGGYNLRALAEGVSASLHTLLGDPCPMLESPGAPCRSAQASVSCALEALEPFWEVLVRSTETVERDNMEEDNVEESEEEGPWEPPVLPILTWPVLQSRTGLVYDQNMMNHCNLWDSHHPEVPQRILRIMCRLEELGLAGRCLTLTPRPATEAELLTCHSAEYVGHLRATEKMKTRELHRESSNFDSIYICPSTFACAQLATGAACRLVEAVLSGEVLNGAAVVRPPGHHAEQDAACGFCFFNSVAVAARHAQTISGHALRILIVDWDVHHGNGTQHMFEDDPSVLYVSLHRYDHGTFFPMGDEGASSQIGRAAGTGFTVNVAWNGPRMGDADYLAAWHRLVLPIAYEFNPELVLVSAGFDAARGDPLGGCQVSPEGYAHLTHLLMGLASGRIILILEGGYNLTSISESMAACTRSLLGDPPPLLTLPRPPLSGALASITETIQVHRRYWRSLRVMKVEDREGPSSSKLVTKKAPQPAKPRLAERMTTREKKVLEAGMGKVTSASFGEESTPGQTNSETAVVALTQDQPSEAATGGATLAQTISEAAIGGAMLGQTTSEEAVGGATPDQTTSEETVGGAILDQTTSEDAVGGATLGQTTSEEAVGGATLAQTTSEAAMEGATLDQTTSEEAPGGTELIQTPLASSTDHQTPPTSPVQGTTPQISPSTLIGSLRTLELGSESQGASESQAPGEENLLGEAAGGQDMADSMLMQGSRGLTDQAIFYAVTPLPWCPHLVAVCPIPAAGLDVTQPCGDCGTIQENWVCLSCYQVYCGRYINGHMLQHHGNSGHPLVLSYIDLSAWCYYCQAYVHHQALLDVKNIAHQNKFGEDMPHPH

[9] = biological target: T3, Cytochrome P450 2C9 (Homo sapiens, UniProt P11712); assay: Inhibition of CYP2C9 in human liver microsomes; format: ADME, Microsome
In short: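 Human liver microsomes. Read-out is tritium released as tritiated water on CYP2C9-mediated 4'-hydroxylation of diclofenac tritiated at the 4' position. IC50 values are means of >2 experiments.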

[10] = biological target: T3, Cytochrome P450 2C9; assay: Inhibition of CYP2C9 in human hepatocytes; format: ADME, cell-based, Hepatocyte
In short: (§2)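 Human hepatocytes. Read-out is CYP2C9-mediated 4'-hydroxylation of 4'-tritiated diclofenac, measured as tritiated water. Run without serum and with 10% FBS added. IC50 values are means of >2 experiments.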

[11] = biological target: T3, Cytochrome P450 2C9; assay: Inhibition of CYP2C9 in human hepatocytes in presence of 10% fetal bovine serum; format: ADME, cell-based, Hepatocyte; in short: as §2
[12] = test system: Hepatocyte; assay: Toxicity in human hepatocytes by MTS assay; format: cell-based
[13] = biological target: T1, Histone deacetylase (Homo sapiens); conditions: HCT-116, 25 uM
[14] = biological target: Histone deacetylase; assay: Inhibition of HDAC in human HCT116 cells assessed as histone H3 deacetylation; format: cell-based; conditions: hct-116
[15] = biological target: T1, Histone deacetylase (Homo sapiens); assay: Inhibition of HDAC in human HCT116 cells assessed as alpha-tubulin deacetylation up to 10 uM after 24 hrs; format: cell-based; conditions: HCT-116; in short: as §1
[16] = biological target: T1, Histone deacetylase (Homo sapiens); assay: Inhibition of HDAC in human HCT116 cells assessed as alpha-tubulin deacetylation at 50 uM after 24 hrs relative to 10 uM SAHA; format: cell-based; conditions: HCT-116; in short: as §1
[17] = biological target: T1, Histone deacetylase (Homo sapiens); assay: Inhibition of HDAC in human HCT116 cells assessed as histone H3 deacetylation up to 10 uM; format: cell-based; conditions: HCT-116
[18] = Toxicity in human […] by MTS assay

T3 sequence (P11712 whole entry): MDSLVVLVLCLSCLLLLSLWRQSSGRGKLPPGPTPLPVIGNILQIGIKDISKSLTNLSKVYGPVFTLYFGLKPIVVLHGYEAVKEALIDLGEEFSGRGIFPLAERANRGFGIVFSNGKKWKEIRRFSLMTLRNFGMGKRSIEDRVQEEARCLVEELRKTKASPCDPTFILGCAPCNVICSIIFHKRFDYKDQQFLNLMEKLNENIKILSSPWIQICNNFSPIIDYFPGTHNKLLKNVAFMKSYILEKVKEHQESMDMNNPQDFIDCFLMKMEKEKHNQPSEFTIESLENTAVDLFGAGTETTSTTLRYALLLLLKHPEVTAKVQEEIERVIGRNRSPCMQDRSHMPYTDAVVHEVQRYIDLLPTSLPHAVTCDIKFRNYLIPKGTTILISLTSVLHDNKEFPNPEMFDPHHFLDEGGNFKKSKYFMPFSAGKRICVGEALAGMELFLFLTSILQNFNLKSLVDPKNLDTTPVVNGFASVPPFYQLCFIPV
Sequence of Histone deacetylase 3 (O15379 whole entry): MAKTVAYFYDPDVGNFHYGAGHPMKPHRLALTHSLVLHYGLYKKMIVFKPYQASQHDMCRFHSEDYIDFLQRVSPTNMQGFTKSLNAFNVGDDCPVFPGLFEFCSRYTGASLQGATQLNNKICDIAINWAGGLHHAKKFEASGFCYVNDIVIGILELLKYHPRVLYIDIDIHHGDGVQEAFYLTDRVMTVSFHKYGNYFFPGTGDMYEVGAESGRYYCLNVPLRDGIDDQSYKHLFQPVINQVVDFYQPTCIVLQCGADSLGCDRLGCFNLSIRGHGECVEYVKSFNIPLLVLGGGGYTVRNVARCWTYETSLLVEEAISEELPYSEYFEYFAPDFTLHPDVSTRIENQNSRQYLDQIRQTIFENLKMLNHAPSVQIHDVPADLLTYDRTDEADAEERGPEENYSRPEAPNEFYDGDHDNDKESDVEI
Sequence of Histone deacetylase 1 (Q13547 whole entry): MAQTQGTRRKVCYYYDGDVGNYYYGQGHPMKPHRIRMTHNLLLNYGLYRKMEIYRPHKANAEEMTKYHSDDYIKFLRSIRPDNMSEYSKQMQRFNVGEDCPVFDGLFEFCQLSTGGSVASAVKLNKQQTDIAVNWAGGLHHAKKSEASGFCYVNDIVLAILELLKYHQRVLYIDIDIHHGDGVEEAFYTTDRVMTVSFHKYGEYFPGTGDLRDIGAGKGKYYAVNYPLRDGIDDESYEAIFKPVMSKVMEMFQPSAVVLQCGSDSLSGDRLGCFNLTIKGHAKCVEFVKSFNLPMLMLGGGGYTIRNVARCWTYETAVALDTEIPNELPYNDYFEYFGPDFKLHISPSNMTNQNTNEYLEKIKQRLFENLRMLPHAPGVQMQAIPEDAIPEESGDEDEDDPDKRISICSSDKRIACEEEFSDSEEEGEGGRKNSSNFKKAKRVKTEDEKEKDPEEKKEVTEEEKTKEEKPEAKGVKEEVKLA

| IC50 [1] | half-life [3] | half-life [4] | IC50 [6] | IC50 [7] | IC50 [8] | IC50 [9] | IC50 [10] | Compound | Activity [12] | further results |
| --- | --- | --- | --- | --- | --- | --- | --- | --- | --- | --- |
| 0.1 µM | 3.5 h | 0.333 h | – | – | – | – | – | CN(Cc1ccc2nccnc2c1)C(=O)c1ccc(C(=O)C(F)(F)F)s1 | – | EC50 [2]: 12 µM; inhibition [5]: 40% |
| 0.17 µM | 3 h | – | 0.83 µM | 0.84 µM | 0.36 µM | 1.4 µM | 11 µM | CC(NC(=O)c1ccc(C(=O)C(F)(F)F)s1)c1cccc2ccccc12 (stereo not drawn) | Non-toxic | IC50 [11]: 17 µM; inhibition [13]: 50% |
| – | – | 0.25 h | – | – | 0.58 µM | – | – | O=C(c1ccc(C(=O)C(F)(F)F)[nH]1)N1CCc2ccccc21 | – | – |
| – | – | > 2 h | – | – | 3.32 µM | – | – | O=C(NCC1CCCCC1)c1ccc(C(=O)C(F)(F)F)cn1 | – | – |
| 0.3 µM | – | – | 4.7 µM | > 5 µM | – | – | – | O=C(c1ccc(C(=O)C(F)(F)F)s1)N1CCn2c(-c3ccccc3)cnc2C1 | – | – |
| 0.075 µM | – | > 2 h | – | – | – | – | – | Cc1noc(-c2ccc(C(=O)C(F)(F)F)s2)n1 | – | EC50 [2]: 6.5 µM |
| 0.09 µM | 5 h | – | 1.6 µM | 1.5 µM | 0.26 µM | 13 µM | 10 µM | CC(NC(=O)c1ccc(C(=O)C(F)(F)F)s1)c1ccncc1 (stereo not drawn) | Non-toxic | EC50 [2]: 10 µM; IC50 [11]: 3 µM; EC50 [14]: > 35 µM |
| 0.013 µM | – | 0.333 h | 1.6 µM | – | 0.41 µM | – | – | O=C(c1ncc(C(=O)C(F)(F)F)s1)N1CCc2ccccc21 | – | Activity [15]: inactive |
| 0.48 µM | – | – | – | – | 0.17 µM | 5 µM | 8 µM | COc1cccc(N2CCN(C(=O)c3ccc(C(=O)C(F)(F)F)s3)CC2)c1 | Non-toxic | inhibition [16]: 50%; IC50 [11]: 8 µM |
| 0.1 µM | – | 0.25 h | 0.55 µM | – | 0.19 µM | – | – | O=C(NCc1ccccc1Cl)c1ccc(C(=O)C(F)(F)F)s1 | – | Activity [15]: inactive |
| 0.51 µM | – | – | 0.89 µM | 0.56 µM | – | – | – | CN(Cc1ccccc1)C(=O)c1ccc(C(=O)C(F)(F)F)s1 | – | – |
| 0.07 µM | 2 h | – | 1.3 µM | 2.8 µM | 0.16 µM | 8 µM | 8 µM | O=C(c1ccc(C(=O)C(F)(F)F)s1)N1CCC(c2nnc(-c3ccccc3)o2)CC1 | Non-toxic | IC50 [11]: 5 µM |
| 0.15 µM | – | – | 1.3 µM | 1.4 µM | 0.13 µM | – | – | O=C(c1ccc(C(=O)C(F)(F)F)s1)N1CCc2ccccc21 | – | – |
| 0.17 µM | – | – | 5 µM | – | 0.15 µM | – | – | C[C@H](NC(=O)c1ccc(C(=O)C(F)(F)F)s1)c1ccccc1 | – | – |
| 0.53 µM | 2 h | – | 4.4 µM | > 10 µM | 0.175 µM | 1.8 µM | 1.8 µM | COc1ccc(Cl)cc1N1CCN(C(=O)c2ccc(C(=O)C(F)(F)F)s2)CC1 | Non-toxic | Activity [15]: inactive; Activity [17]: inactive; Activity [18]: Non-toxic |
